Measurements taken from ChEMBL document CHEMBL1255185, “Substituted 4-amino-1H-pyrazolo[3,4-d]pyrimidines as multi-targeted inhibitors of insulin-like growth factor-1 receptor (IGF1R) and members of ErbB-family receptor kinases” (Bioorg Med Chem Lett, 2010).
Activity calls are given as the source filed them. The calls are words filed in the database; no cut-off is given here.

Legend:
[1] = molecular target: T1, Insulin-like growth factor 1 receptor (Homo sapiens, UniProt P08069); assay: Inhibition of IGF1R
[2] = molecular target: Epidermal growth factor receptor (Homo sapiens, UniProt P04626+P00533+Q15303+P21860); assay: Inhibition of EGFR L858 mutant; type: protein assay
Summary of the method: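 Kinase inhibition was measured in a homogeneous time-resolved fluorescence assay. The EGFR enzyme construct carries the L858R activating mutation.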

[3] = molecular target: T2, Receptor tyrosine-protein kinase erbB-2 (Homo sapiens, UniProt P04626); assay: Inhibition of ErbB2
[4] = molecular target: T1, Insulin-like growth factor 1 receptor; assay: Inhibition of IGF1R phosphorylation in human MIAPaCa cells by ELISA; type: cell-based
Summary of the method: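 Cellular IGF1R phosphorylation was read out in ELISA format in MiaPaCa human pancreatic carcinoma cells, which express both IGF1R and EGFR.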

[5] = molecular target: Epidermal growth factor receptor (Homo sapiens, UniProt P00533); assay: Inhibition of EGFR phosphorylation in human MIAPaCa cells by ELISA; type: cell-based
[6] = molecular target: T2, Receptor tyrosine-protein kinase erbB-2; assay: Inhibition of ERBb2 phosphorylation in human BT474 cells by ELISA; type: cell-based, BT-474
Summary of the method: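 ErbB2 phosphorylation was read out in ELISA format in BT474 human breast tumour cells, which highly express ErbB2.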

Mus musculus [7] = assay: Dose normalized AUC in iv dosed C57BL/6 mouse; type: ADME, organism-based; conditions: in vivo
Summary of the method: (§1)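 Intravenous PK: AUC is normalized to dose and expressed per mg/kg.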

[8] = Half life in iv dosed C57BL/6 mouse; type: ADME, organism-based; conditions: in vivo
[9] = Clearance in iv dosed C57BL/6 mouse; type: ADME, organism-based; conditions: in vivo
Mus musculus [10] = assay: Dose normalized AUC in po dosed C57BL/6 mouse; type: ADME, organism-based; conditions: in vivo
Summary of the method: (§2)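 Mouse oral PK used a 10 mg/kg dose. AUC is normalized to dose (per mg/kg), and F is oral bioavailability.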

[11] = Tmax in po dosed C57BL/6 mouse; type: ADME, organism-based; conditions: in vivo; summary of the method: as §2
[12] = Cmax in C57BL/6 mouse at 10 mg/kg, po; type: ADME, organism-based; design: dose 10 mg/kg, route oral; conditions: in vivo; summary of the method: as §2
[13] = Oral bioavailability in C57BL/6 mouse at 10 mg/kg; type: ADME, organism-based; conditions: in vivo; summary of the method: as §2
Rattus norvegicus [14] = assay: Dose normalized AUC in iv dosed rat; type: ADME, organism-based; conditions: in vivo; summary of the method: as §1
[15] = Half life in iv dosed rat; type: ADME, organism-based; conditions: in vivo
[16] = Clearance in iv dosed rat; type: ADME, organism-based; conditions: in vivo
Rattus norvegicus [17] = assay: Dose normalized AUC in po dosed rat; type: ADME, organism-based; conditions: in vivo
Summary of the method: (§3)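 Rat oral PK used a 5 mg/kg dose. AUC is normalized to dose (per mg/kg), and F is oral bioavailability.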

[18] = Tmax in po dosed rat; type: ADME, organism-based; conditions: in vivo; summary of the method: as §3
[19] = Cmax in rat at 5 mg/kg, po; type: ADME, organism-based; design: dose 5 mg/kg, route oral; conditions: in vivo; summary of the method: as §3
[20] = Oral bioavailability in rat at 5 mg/kg; type: ADME, organism-based; conditions: in vivo; summary of the method: as §3
Mus musculus [21] = assay: Inhibition of IGF1R phosphorylation in C57BL/6 mouse at 30 mg/kg, iv by Western blotting; type: functional
Summary of the method: (§4)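 Female C57BL/6 mice were dosed iv with compound or vehicle; doses of 3, 10, 30 and 60 mg/kg were used. After 1 h, IGF-1 was given iv at 0.5 mg/kg, and mice were sacrificed 10 min later. Lung tissue was homogenized, and p-IGF1R and p-Akt were analyzed by Western blot. Drug levels in plasma and tissues were measured.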

Mus musculus [22] = assay: Inhibition of AKT phosphorylation in C57BL/6 mouse at 30 mg/kg, iv by Western blotting; type: functional, organism-based; design: dose 30 mg/kg; summary of the method: as §4

T1 sequence (P08069 31-736 limits assumed): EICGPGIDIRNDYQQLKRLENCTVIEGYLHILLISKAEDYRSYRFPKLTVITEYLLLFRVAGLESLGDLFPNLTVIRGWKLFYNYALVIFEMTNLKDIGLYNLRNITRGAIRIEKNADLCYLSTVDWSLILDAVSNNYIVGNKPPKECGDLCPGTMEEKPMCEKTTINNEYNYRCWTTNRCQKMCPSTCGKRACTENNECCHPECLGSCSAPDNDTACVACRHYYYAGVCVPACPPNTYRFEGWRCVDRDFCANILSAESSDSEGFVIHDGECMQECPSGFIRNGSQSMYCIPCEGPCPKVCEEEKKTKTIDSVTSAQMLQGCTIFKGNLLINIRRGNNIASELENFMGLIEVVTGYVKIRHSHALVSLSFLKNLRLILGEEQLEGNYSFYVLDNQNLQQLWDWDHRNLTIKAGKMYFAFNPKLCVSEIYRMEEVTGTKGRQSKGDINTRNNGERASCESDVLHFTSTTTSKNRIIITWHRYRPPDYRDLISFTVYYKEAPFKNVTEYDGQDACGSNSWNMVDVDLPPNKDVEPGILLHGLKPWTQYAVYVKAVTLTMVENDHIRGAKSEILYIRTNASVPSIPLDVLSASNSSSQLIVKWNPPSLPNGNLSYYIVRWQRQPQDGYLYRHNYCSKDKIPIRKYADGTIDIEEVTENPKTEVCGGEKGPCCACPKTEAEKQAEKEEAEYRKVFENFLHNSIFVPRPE
T1 sequence (P08069 741-1367 limits assumed): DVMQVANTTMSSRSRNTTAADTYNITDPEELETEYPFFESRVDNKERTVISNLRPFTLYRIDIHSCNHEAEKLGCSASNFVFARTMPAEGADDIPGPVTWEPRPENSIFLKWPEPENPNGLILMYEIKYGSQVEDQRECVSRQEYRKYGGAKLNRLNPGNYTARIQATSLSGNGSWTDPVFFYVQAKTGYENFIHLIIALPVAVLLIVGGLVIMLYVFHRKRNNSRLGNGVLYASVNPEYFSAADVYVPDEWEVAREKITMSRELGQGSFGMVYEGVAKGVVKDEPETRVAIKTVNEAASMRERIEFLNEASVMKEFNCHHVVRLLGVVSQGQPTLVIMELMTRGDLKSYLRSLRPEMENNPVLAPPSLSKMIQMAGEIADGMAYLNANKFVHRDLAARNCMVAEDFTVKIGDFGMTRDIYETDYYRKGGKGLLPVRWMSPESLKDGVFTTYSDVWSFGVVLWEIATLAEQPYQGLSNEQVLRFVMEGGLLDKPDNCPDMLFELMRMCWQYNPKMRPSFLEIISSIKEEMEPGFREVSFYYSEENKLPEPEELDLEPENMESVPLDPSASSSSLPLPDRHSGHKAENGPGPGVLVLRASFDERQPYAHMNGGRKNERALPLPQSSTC
Epidermal growth factor receptor (Homo sapiens, UniProt P00533), sequence (P00533 whole entry): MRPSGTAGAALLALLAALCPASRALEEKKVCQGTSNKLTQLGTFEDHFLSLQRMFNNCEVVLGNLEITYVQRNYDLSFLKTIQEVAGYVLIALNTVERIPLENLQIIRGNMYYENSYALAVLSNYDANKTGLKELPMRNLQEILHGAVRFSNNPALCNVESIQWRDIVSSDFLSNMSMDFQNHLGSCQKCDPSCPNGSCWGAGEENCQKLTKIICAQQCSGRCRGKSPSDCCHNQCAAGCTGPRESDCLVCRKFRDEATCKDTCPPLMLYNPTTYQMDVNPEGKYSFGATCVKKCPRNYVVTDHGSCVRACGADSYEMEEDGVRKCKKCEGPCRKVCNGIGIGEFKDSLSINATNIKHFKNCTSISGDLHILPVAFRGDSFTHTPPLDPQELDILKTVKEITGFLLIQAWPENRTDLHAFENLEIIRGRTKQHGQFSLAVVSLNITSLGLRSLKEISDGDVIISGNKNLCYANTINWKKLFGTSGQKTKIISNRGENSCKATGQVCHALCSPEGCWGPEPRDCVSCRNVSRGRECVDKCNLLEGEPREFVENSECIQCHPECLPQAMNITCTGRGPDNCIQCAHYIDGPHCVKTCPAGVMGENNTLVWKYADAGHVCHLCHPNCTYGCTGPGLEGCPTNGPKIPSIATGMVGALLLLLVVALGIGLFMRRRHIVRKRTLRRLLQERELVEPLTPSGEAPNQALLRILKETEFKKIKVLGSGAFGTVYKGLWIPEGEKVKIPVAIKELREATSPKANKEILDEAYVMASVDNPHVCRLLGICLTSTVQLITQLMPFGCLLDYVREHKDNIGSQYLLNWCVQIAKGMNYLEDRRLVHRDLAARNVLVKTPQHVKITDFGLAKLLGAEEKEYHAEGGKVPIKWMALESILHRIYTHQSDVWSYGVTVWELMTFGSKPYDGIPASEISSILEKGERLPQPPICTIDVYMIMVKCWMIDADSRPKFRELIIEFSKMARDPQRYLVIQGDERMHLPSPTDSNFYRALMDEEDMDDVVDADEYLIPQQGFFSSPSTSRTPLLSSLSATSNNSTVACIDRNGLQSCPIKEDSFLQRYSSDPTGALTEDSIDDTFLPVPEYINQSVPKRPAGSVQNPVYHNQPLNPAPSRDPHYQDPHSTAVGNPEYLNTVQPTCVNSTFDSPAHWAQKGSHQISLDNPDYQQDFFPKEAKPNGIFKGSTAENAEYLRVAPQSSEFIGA
T2 sequence (P04626 whole entry): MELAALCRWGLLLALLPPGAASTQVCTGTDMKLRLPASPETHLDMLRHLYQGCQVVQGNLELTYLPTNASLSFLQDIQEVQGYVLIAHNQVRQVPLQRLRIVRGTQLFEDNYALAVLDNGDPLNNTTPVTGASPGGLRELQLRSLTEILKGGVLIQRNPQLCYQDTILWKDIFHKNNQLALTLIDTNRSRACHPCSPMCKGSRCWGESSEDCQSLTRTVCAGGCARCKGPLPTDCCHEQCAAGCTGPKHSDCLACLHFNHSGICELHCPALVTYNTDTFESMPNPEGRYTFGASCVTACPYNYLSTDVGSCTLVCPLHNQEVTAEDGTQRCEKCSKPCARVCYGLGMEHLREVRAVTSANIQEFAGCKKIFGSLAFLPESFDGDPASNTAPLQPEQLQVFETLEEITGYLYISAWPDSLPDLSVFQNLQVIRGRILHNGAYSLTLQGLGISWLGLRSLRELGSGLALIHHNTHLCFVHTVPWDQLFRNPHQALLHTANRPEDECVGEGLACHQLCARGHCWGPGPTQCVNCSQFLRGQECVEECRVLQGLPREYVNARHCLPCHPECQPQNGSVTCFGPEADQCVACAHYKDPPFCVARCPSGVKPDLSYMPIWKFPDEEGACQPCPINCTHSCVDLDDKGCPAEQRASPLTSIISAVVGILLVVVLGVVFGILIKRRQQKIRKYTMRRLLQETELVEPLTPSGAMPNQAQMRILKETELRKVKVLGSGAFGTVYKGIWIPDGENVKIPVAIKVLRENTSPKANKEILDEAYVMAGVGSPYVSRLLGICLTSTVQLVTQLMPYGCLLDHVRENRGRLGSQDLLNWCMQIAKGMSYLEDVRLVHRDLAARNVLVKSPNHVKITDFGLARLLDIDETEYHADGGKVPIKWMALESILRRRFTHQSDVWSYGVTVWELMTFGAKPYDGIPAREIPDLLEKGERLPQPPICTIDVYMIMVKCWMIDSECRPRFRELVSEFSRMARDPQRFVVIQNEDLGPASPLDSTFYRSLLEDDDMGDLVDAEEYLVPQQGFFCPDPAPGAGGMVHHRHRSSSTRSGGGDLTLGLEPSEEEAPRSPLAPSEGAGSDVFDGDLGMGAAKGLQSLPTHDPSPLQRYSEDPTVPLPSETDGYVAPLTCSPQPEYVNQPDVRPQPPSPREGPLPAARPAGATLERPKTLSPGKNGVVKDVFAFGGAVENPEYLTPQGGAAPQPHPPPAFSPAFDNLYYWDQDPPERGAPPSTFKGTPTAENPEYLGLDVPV

COCCCN1CCN([C@H]2CC[C@H](n3nc(-c4ccc(Nc5nc6cccc(Cl)c6o5)cc4)c4c(N)ncnc43)CC2)CC1
IC50 [1]: 72.4 nM | IC50 [2]: 108 nM | IC50 [3]: 21.5 nM

CN1CCN([C@H]2CC[C@@H](n3nc(-c4ccc(Nc5nc6ccccc6o5)cc4)c4c(N)ncnc43)CC2)CC1
IC50 [1]: 810 nM | IC50 [2]: 1660 nM

CC(C)N1CCC(N2CCC(n3nc(-c4ccc(Nc5nc6cccc(Cl)c6o5)cc4)c4c(N)ncnc43)CC2)CC1
IC50 [1]: 115 nM | IC50 [2]: 97 nM | IC50 [3]: 15.1 nM

COC(=O)c1cccc2nc(Nc3ccc(-c4nn([C@H]5CC[C@@H](N6CCN(C)CC6)CC5)c5ncnc(N)c45)cc3)oc12
IC50 [1]: 179 nM | IC50 [2]: 3590 nM

CN1CCN([C@H]2C[C@@H](c3nc(-c4ccc5ccc(-c6ccccc6)nc5c4)c4c(N)nccn43)C2)CC1
IC50 [4]: 65 nM | IC50 [5]: > 30000 nM | IC50 [6]: > 30000 nM

CN1CCC(N2CCC(n3nc(-c4ccc(Nc5nc6cccc(Cl)c6o5)cc4)c4c(N)ncnc43)CC2)CC1
IC50 [1]: 108 nM | IC50 [2]: 99 nM | IC50 [3]: 14.5 nM

CN1CCN([C@H]2CC[C@@H](n3nc(-c4ccc(Nc5nc6cccc(Cl)c6o5)c(F)c4)c4c(N)ncnc43)CC2)CC1
IC50 [1]: 72 nM | IC50 [2]: 852 nM | IC50 [3]: 1350 nM

CN1CCN([C@H]2CC[C@H](n3nc(-c4ccc(Nc5nc6cccc(Cl)c6o5)cc4Cl)c4c(N)ncnc43)CC2)CC1
IC50 [1]: 4.1 nM | IC50 [3]: 15.4 nM

CC(C)N1CCN([C@H]2CC[C@H](n3nc(-c4ccc(Nc5nc6cccc(Cl)c6o5)cc4)c4c(N)ncnc43)CC2)CC1
IC50 [1]: 45.1 nM | IC50 [2]: 53.7 nM | IC50 [3]: 9.8 nM

Cc1cc(Cl)c2oc(Nc3ccc(-c4nn([C@H]5CC[C@@H](N6CCN(C)CC6)CC5)c5ncnc(N)c45)cc3)nc2c1
IC50 [1]: 348 nM | IC50 [2]: 1130 nM | IC50 [3]: 5230 nM

CN1CCN([C@H]2CC[C@@H](n3nc(-c4ccc(Nc5nc6cc(Cl)ccc6o5)c(F)c4)c4c(N)ncnc43)CC2)CC1
IC50 [1]: 415 nM | IC50 [2]: 1470 nM

COCCCN1CCN([C@H]2CC[C@@H](n3nc(-c4ccc(Nc5nc6cccc(Cl)c6o5)cc4)c4c(N)ncnc43)CC2)CC1
IC50 [1]: 424 nM | IC50 [2]: 874 nM | IC50 [3]: 397 nM

CN1CCN([C@H]2CC[C@H](n3nc(-c4ccc(Nc5nc6cccc(Cl)c6o5)c(Cl)c4)c4c(N)ncnc43)CC2)CC1
IC50 [1]: 49 nM | IC50 [2]: 63 nM | IC50 [3]: 29 nM

Cc1cc(-c2nn([C@H]3CC[C@H](N4CCN(C)CC4)CC3)c3ncnc(N)c23)ccc1Nc1nc2cccc(Cl)c2o1
IC50 [1]: 196 nM | IC50 [2]: 156 nM

CN(C)C(=O)CN1CCN([C@H]2CC[C@H](n3nc(-c4ccc(Nc5nc6cccc(Cl)c6o5)cc4)c4c(N)ncnc43)CC2)CC1
IC50 [1]: 126 nM | IC50 [2]: 1840 nM | IC50 [3]: 21.5 nM

CN1CCN([C@H]2CC[C@H](n3nc(-c4ccc(Nc5nc6cccc(Cl)c6o5)c(F)c4)c4c(N)ncnc43)CC2)CC1
IC50 [1]: 7.5 nM | IC50 [2]: 37 nM | IC50 [4]: 87 nM | EC50 [5]: > 1000 nM | IC50 [5]: 2880 nM | IC50 [6]: 362 nM | IC50 [3]: 16 nM

CN1CCN([C@H]2CC[C@@H](n3nc(-c4ccc(Nc5nc6cccc(Cl)c6o5)cc4)c4c(N)ncnc43)CC2)CC1
IC50 [1]: 77 nM | IC50 [2]: 393 nM | IC50 [3]: 200 nM

Cc1cc(C)c2oc(Nc3ccc(-c4nn([C@H]5CC[C@@H](N6CCN(C)CC6)CC5)c5ncnc(N)c45)cc3F)nc2c1
IC50 [1]: 160 nM | IC50 [2]: 2270 nM | IC50 [3]: 4030 nM

CC(C)N1CCN([C@H]2CC[C@@H](n3nc(-c4ccc(Nc5nc6cccc(Cl)c6o5)cc4)c4c(N)ncnc43)CC2)CC1
IC50 [1]: 174 nM | IC50 [2]: 322 nM | IC50 [3]: 62 nM

COCCCN1CCC(N2CCC(n3nc(-c4ccc(Nc5nc6cccc(Cl)c6o5)cc4)c4c(N)ncnc43)CC2)CC1
IC50 [1]: 283 nM | IC50 [2]: 264 nM | IC50 [3]: 13.8 nM

CN1CCN([C@H]2CC[C@@H](n3nc(-c4ccc(Nc5nc6cccc(C#N)c6o5)cc4)c4c(N)ncnc43)CC2)CC1
IC50 [1]: 113 nM | IC50 [2]: 2810 nM

Cc1cc(Br)c2oc(Nc3ccc(-c4cn([C@H]5CC[C@@H](N6CCN(C)CC6)CC5)c5ncnc(N)c45)cc3F)nc2c1
IC50 [1]: 94 nM | IC50 [2]: 1450 nM | IC50 [3]: > 62500 nM

Cc1cc(Nc2nc3cccc(Cl)c3o2)ccc1-c1nn([C@H]2CC[C@H](N3CCN(C)CC3)CC2)c2ncnc(N)c12
IC50 [1]: 22 nM | IC50 [2]: 530 nM | IC50 [3]: 478 nM

CN1CCN([C@H]2CC[C@@H](n3nc(-c4ccc(Nc5nc6cc(Cl)cc(Cl)c6o5)cc4)c4c(N)ncnc43)CC2)CC1
IC50 [1]: 584 nM | IC50 [2]: 639 nM

Nc1ncnc2c1c(-c1ccc(Nc3nc4cccc(Cl)c4o3)cc1)nn2[C@H]1CC[C@H](N2CCOCC2)CC1
IC50 [1]: 42 nM | IC50 [2]: 1020 nM | IC50 [3]: 334 nM

CN1CCN([C@H]2CC[C@H](n3nc(-c4ccc(Nc5nc6cccc(Cl)c6o5)cc4)c4c(N)ncnc43)CC2)CC1
IC50 [1]: 12.5 nM | IC50 [2]: 31.5 nM | IC50 [4]: 207 nM | EC50 [5]: > 1000 nM | IC50 [5]: 2300 nM | IC50 [6]: 340 nM | AUC (Mus musculus [7]): 940 ng·h/mL | half-life [8]: 2.4 h | clearance [9]: 31.8 mL/min/kg | AUC (Mus musculus [10]): 190 ng·h/mL | Tmax [11]: 3 h | Cmax [12]: 170 nM | bioavailability [13]: 20% | AUC (Rattus norvegicus [14]): 1260 ng·h/mL | half-life [15]: 8.4 h | clearance [16]: 15.2 mL/min/kg | AUC (Rattus norvegicus [17]): 380 ng·h/mL | Tmax [18]: 8 h | Cmax [19]: 160 nM | bioavailability [20]: 30% | inhibition in vivo at 30 mg/kg (Mus musculus [21]): 50% | inhibition (Mus musculus [22]): Active | IC50 [3]: 7.5 nM
